Key:
[1] = tested on: Canis familiaris; assay: Antiarrhythmic effect in coronary artery ligated dogs model at a dose of 5 mg/kg, administered intravenously and value noted at 20 min; type: functional, Canis lupus familiaris, Heart; conditions: route intravenous
How it was run: (§1)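 Coronary-ligated dogs with ventricular arrhythmias. Dosing was 5 mg/kg in 10–20 mL isotonic saline, given as an iv infusion over 5 min. Limb lead II ECG was monitored continuously for up to 6 h. Percent normal sinus beats was scored at control, end of dose, 20 min and 1 h. Values are mean ± SEM for three or more animals, mean ± SD for two.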

[2] = tested on: Canis familiaris; assay: Antiarrhythmic effect in coronary artery ligated dogs model at a dose of 5 mg/kg, value noted at end dose.; type: functional, Canis lupus familiaris, Heart; how it was run: as §1
[3] = tested on: Canis familiaris; assay: Antiarrhythmic effect in coronary artery ligated dog model at a dose of 5 mg/kg, administered intravenously and value noted at 1 hr; type: functional, Canis lupus familiaris, Heart; conditions: route intravenous; how it was run: as §1
[4] = species on record: Canis familiaris; assay: Compound was evaluated for the activity rating; type: functional, Canis lupus familiaris
How it was run: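 In ligated dogs given 5 mg/kg iv over 5 min, group % normal beats was plotted at end of dose, 20 min and 1 h. The area under this curve minus the control area was divided by the same area for an ideal response (100% normal beats for the whole hour), then multiplied by 100.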

[5] = tested on: Canis familiaris; assay: Compound was evaluated for the heart rate effect in normal dogs at a dose of 5 mg/kg, administered intravenously and value noted at end dose.; type: functional, Canis lupus familiaris; conditions: route intravenous
How it was run: (§2)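 Conscious normal dogs, trained and sling-restrained, received the same iv dosing: 5 mg/kg infused over 5 min. Heart rate came from continuous limb lead II ECG at control, end of dose, 20 min and 1 h. Values are mean ± SD for two dogs.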

[6] = tested on: Canis familiaris; assay: Compound was evaluated for the heart rate effect in normal dogs at a dose of 5 mg/kg, administered intravenously and value noted at 20 min.; type: functional, Canis lupus familiaris; conditions: route intravenous; how it was run: as §2
[7] = species on record: Canis familiaris; assay: Compound was evaluated for the duration of sustained effect; type: functional, Canis lupus familiaris
How it was run: (§3)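 Normal dogs received 5 mg/kg iv over 5 min, with heart rate tracked by continuous ECG. Dogs above 140 beats/min were followed until the rate fell to 140. The sustained effect was rated long (>2 h), moderate (0.5–2 h) or short (<0.5 h).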

[8] = species on record: Canis familiaris; assay: Compound was evaluated for the degree of tachycardia.; type: functional, Canis lupus familiaris
How it was run: (§4)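 Conscious normal dogs received 5 mg/kg iv over 5 min, with heart rate from limb lead II ECG. Tachycardia was graded as severe (≥200 beats/min), moderate (160–199), slight (<160 after a rise of ≥20) or none (change <20 beats/min).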

[9] = tested on: Canis familiaris; assay: Compound was evaluated for the heart rate effect in normal dogs at a dose of 5 mg/kg, administered intravenously and value noted at 1h.; type: functional, Canis lupus familiaris; conditions: route intravenous; how it was run: as §2
[10] = species on record: Canis familiaris; assay: Compound was evaluated for the degree of tachycardia; 160-199; type: functional, Canis lupus familiaris; how it was run: as §4
[11] = species on record: Canis familiaris; assay: Compound was evaluated for the duration of sustained effect; 0.5-2; type: functional, Canis lupus familiaris; how it was run: as §3

Structure (SMILES)	Normal beats [1] [%]	Normal beats [2] [%]	Normal beats [3] [%]	Activity rating [4]	Heart rate [5] [beats min-1]	Heart rate [6] [beats min-1]	Duration [7] [h]	Heart rate [8] [beats min-1]	Heart rate [9] [beats min-1]	Heart rate [10] [beats min-1]	Duration [11] [h]
Cl.OC(CCCN1CCCCC1)(c1ccccc1)c1ccccn1 (centres undefined)	21	97	8	17							
CC1CCCC(C)N1CCCC(O)(c1ccccc1)c1cccnc1.Cl (centres undefined)	16	43	6	13							
Cc1ccccc1C(O)(CCCN1C(C)CCCC1C)c1ccccc1.Cl (centres undefined)	61	92	61	60	155	149	>2	<160	151		
CC1CCCC(C)N1CCCC(O)c1ccccc1.Cl (centres undefined)	45	99	10	35							
CC1CCCC(C)N1CCCC(O)(c1ccccn1)c1ccccn1.Cl (centres undefined)	68	90	32	53							
CCC1CCCCN1CCCC(O)(c1ccccc1)c1ccccc1.Cl (centres undefined)	48	87	37	46							
CC1CCCC(C)N1CCCC(c1ccccc1)c1ccccn1.Cl (centres undefined)	37	62	67	47							
CC1CCCC(C)N1CCC(C(N)=O)(c1ccccc1)c1ccccc1.Cl (centres undefined)	51	64	83	39							
CC1CCCC(C)N1CCC(O)(c1ccccc1)c1ccccc1.Cl (centres undefined)	96	97	74	86	137	117			130		
CC(=O)NCC(CCCN1C(C)CCCC1C)(c1ccccc1)c1ccccc1.Cl (centres undefined)	71	95	53	62							
CC1CCCC(C)N1CCCC(O)(c1ccccc1)c1ccccc1.Cl (centres undefined)	86	96	76	81	187	155			165	160	
CC1CCCC(C)N1CCCC(C(N)=O)(c1ccccc1)c1ccccc1.Cl (centres undefined)	90	98	94	91	235	223	>2	>200	215		
CC1CCC(C)N1CCCC(O)(c1ccccc1)c1ccccc1.Cl (centres undefined)	39	69	35	29	243	218	>2	>200	193		
CC1CCCC(C)N1CCC(C#N)(c1ccccc1)c1ccccc1.Cl (centres undefined)	72	91	65	70							
CC1CCCC(C)N1CCCC(O)(c1ccccc1)c1ccncc1 (centres undefined)	11	51	7	13							
CC1CCC(C)N1CCCCC(O)(c1ccccc1)c1ccccn1 (centres undefined)	52	88	43	42							
CC1CCCC(C)N1CCCC(C#N)(c1ccccc1)c1ccccn1 (centres undefined)	50	100	97	36	154	154	<0.5	<160	131		
CC(=O)NCC(CCN1C(C)CCCC1C)(c1ccccc1)c1ccccc1 (centres undefined)	62	82	49	53	141	119	<0.5	<160	103		
CC1CCCC(C)N1CCC(CN)(c1ccccc1)c1ccccc1 (centres undefined)	61	100	39	50							
CC1CCCC(C)N1CCCCC(O)(c1ccccc1)c1ccccc1 (centres undefined)	84	99	51	72	137	139			140		0.5
CC1CCCC(C)N1CCCC(C(N)=O)(c1ccccc1)c1ccccn1 (centres undefined)	87	96	62	80	197	145			129	160	0.5
CC1CCCC(C)N1CC(O)(c1ccccc1)c1ccccc1 (centres undefined)	16	56	16	15	115	92			96		
Cl.OC(CCCN1CCCCC1)(c1ccccc1)c1ccccc1 [DIPHENIDOL HYDROCHLORIDE]	54	90	34	39	200	155	>2		142	160	
CC(C)N(CCC(C(N)=O)(c1ccccc1)c1ccccn1)C(C)C (centres undefined) [DISOPYRAMIDE]	60	89	16	49							
CC1CCCC(C)N1CCCC(O)(c1ccccc1)c1ccccn1.Cl (centres undefined) [PIRMENOL HYDROCHLORIDE]	80	94	59	71	194	172	>2		157	160	

From ChEMBL document CHEMBL1125713, “Synthesis and antiarrhythmic activity of cis-2,6-dimethyl-alpha,alpha-diaryl-1-piperidinebutanols” (1991)
